# Published values gathered from unrelated publications.
# Each line is one published result; the experiments were not run side by side.
# Medium: plasma
SMILES,system,conditions,Cmax
COc1cc(C(=O)NC2CCN(C)CC2)c(F)cc1Nc1ncc(C(F)(F)F)c(Oc2cccc3c2C(=O)N(C)C3)n1,human,"oral, 10 mg, single dose, patients",44.8 nM
N#CN1C[C@H](n2nc(-c3ccc(Oc4ccc(Cl)cn4)cc3)c(C(N)=O)c2N)CCC12CC2,human,"oral, 600 mg, single dose, fed",1060 ng/mL
CC(C)(Sc1ccncc1-c1ccc(C#N)c2ccccc12)C(=O)O,male human,"oral, 5 mg, single dose, fed, healthy volunteers",45.7 ng/mL
FC(F)(F)c1ccc(CNc2ccc(Cc3c[nH]c4ncc(Cl)cc34)cn2)cn1,human,"oral, 600 mg, multiple doses, patients",3660 ng/mL
CC(C)n1cc(C#N)c2cc(-n3cc(C(=O)O)cn3)ccc21,male human,"oral, 600 mg, single dose, fasted, healthy volunteers",18200 ng/mL
Cc1ccc(C(=O)N(CCCN)[C@@H](c2oc3cc(Cl)ccc3c(=O)c2Cc2ccccc2)C(C)C)cc1,human,"intravenous, 8 mg/m², single dose, patients, infusion",803 ng/mL
O=C(/C=C/c1cccc(S(=O)(=O)Nc2ccccc2)c1)NO,human,"intravenous, 2000 mg/m², patients",112000 ng/mL
CCn1c(=O)c(-c2cc(NC(=O)Nc3ccccc3)c(F)cc2Br)cc2cnc(NC)cc21,human,"oral, 20 mg, single dose, patients",109 ng/mL
COc1ccc([C@@H]2CN(C(=O)[C@@H](O)CO)C[C@@]2(C)[C@@H](C)O)cc1OC1CN(c2ccc(C)cn2)C1,human,"oral, 10 mg, single dose, healthy volunteers",319 ng/mL
CNCC[C@H](Oc1cccc2ccccc12)c1cccs1,female human,"oral, 60 mg, multiple doses, once daily",54 ng/mL
COCCOc1cnc2ccn([C@H](C)c3nnc4c(F)cc(-c5cnn(C)c5)cn34)c(=O)c2c1,human,"oral, 150 mg, multiple doses, once daily, patients",2910 ng/mL
CO[C@H]1CC[C@H](N2C(=O)CNc3ncc(-c4ccc(C(C)(C)O)nc4)nc32)CC1,human,"oral, 30 mg, patients",188 ng/mL
CCCCC[C@H](O)CC[C@@H]1[C@H]2Cc3cccc(OCC(=O)O)c3C[C@H]2C[C@H]1O,human,"inhaled, 36 µg, single dose, healthy volunteers",0.87 ng/mL
CCO[C@H]1CCN(Cc2c(OC)cc(C)c3[nH]ccc23)[C@H](c2ccc(C(=O)O)cc2)C1,human,"oral, 50 mg, multiple doses, twice daily, patients",1800 ng/mL
Cn1c(=O)oc2ccc(-c3ccc(C[C@@H](C#N)NC(=O)[C@@H]4CNCCCO4)cc3)cc21,male human,"oral, 50 mg, single dose, healthy volunteers",1040 nM
COc1cc2c(Nc3ccc(Br)cc3F)ncnc2cc1OCC1CCN(C)CC1,human,"oral, 65 mg/m², multiple doses, once daily, steady state, patients",868 ng/mL
O=C(NO)c1ccc(CN(c2cnccn2)c2cnccn2)cc1,human,"oral, 800 mg, multiple doses, twice daily, patients",1270 ng/mL
CCCOc1ccc([C@H]2CNC(=O)N2c2ccc3[nH]cnc3c2)cc1,human,"oral, 200 mg, fasted, healthy volunteers",989 ng/mL
CC(C)(C(=O)N1CCOc2c(C#N)cncc2C1)C(F)F,human,"oral, 10 mg, single dose, fasted, healthy volunteers",116 ng/mL
CCCCC1=NC2(CCCC2)C(=O)N1Cc1ccc(-c2ccccc2S(=O)(=O)Nc2noc(C)c2C)c(COCC)c1,human,"oral, 800 mg, single dose, fasted, healthy volunteers",7650 ng/mL
Br.Cc1ccc(Sc2ccccc2N2CCNCC2)c(C)c1,human,"oral, 10 mg, multiple doses, steady state, healthy volunteers",18 ng/mL
CCc1nc2c(C)cc(N3CCN(CC(=O)N4CC(O)C4)CC3)cn2c1N(C)c1nc(-c2ccc(F)cc2)c(C#N)s1,human,"oral, 1000 mg, fed, healthy volunteers",13200 ng/mL
Oc1cc(O)c2c(c1)O[C@@H](c1ccc(O)c(O)c1)[C@@H](O)C2,human,"oral, 10 mg, single dose",0.4 ng/mL
Cn1cc(-c2ccc(S(=O)(=O)[C@@H]3C[C@@H](C(=O)NC4(C#N)CC4)N(C(=O)C4(C(F)(F)F)CC4)C3)c(C(F)(F)F)c2)cn1,human,"oral, 1 mg, single dose, fasted, healthy volunteers",4.51 ng/mL
O=C(Nc1c(Cl)cncc1Cl)c1ccc(OC(F)F)c(OCC2CC2)c1,human,"oral, 0.375 mg, single dose, fasted",9.2 ng/mL
CC(C)(O)c1ccccc1-c1ccc2[nH]c(/C=C/c3ccc(C(F)(F)F)cc3)nc2c1,male human,"oral, 225 mg, single dose, fasted, healthy volunteers",525 ng/mL
CO[C@@H]1[C@H](OC(=O)N2CC(CCN3CCOCC3)C2)CC[C@]2(CO2)[C@H]1[C@@]1(C)O[C@@H]1CC=C(C)C,human,"subcutaneous, 0.2 mg, single dose, healthy volunteers",0.45 ng/mL
CNC(=O)c1cc(Oc2ccc(NC(=O)Nc3cc(C(C)(C)C)nn3-c3ccc4ncccc4c3)c(F)c2)ccn1,human,"oral, 150 mg, multiple doses, twice daily",308 ng/mL
CS(=O)(=O)CCNCc1ccc(-c2ccc3ncnc(Nc4ccc(OCc5cccc(F)c5)c(Cl)c4)c3c2)o1,human,"oral, 750 mg, multiple doses, twice daily, steady state, patients",2110 ng/mL
COc1cc2c(cc1OC)CN(CCc1ccc(NC(=O)c3cc(OC)c(OC)cc3NC(=O)c3cnc4ccccc4c3)cc1)CC2,human,"intravenous, 1.5 mg/kg, patients",2300 nM
C[C@@]1(c2cc(NC(=O)c3ccc(C#N)cn3)ccc2F)C=CSC(N)=N1,human,"oral, 30 mg, single dose",148 ng/mL
